Published values pooled from the literature.
Compare with care: the assays were run in different laboratories.
Target: Aurora kinase B (AURKB, Homo sapiens, UniProt Q96GD4)

| SMILES | observed | mode | method | tested at | quantity | result |
| --- | --- | --- | --- | --- | --- | --- |
| C=CC(=O)N1CCC([C@@H]2CCNc3c(C(N)=O)c(-c4ccc(Oc5ccccc5)cc4)nn32)CC1 | enzyme activity | inhibitor | – | 1 µM | inhibition | 14% |
| N#Cc1ccc(NC(=O)Nc2ccccc2)cc1 | cell-free assay | – | competition with immobilised ligand | 25 µM | remaining binding | 82% |
| C[C@H]1CC[C@H](n2c3cnccc3c3cnc(Nc4ccc5c(n4)CCN(C(=O)CO)C5)nc32)CC1 | cell-free assay | – | competition with immobilised ligand | 1 µM | remaining binding | 34% |
| C#Cc1cnc(Nc2ccnc(CO)c2)nc1Nc1ccccc1S(C)(=O)=NC#N (stereo not drawn) | cell-free assay | – | – | 1 µM | remaining signal | < 10% |
| CN1CCN(C(=O)c2ccc(NC(=O)Nc3ccc(N(C)c4ccnc(Nc5ccc(CS(C)(=O)=O)cc5)n4)cc3)cc2)CC1 | binding | – | competition with immobilised ligand | 1 µM | remaining binding | 0.4% |
| Cc1cc(O)c(-c2ccc([C@@H](C)CN(C)C)cc2)c2c1[nH]c(=O)c1sccc12 | enzyme activity | inhibitor | – | 0.1 µM | inhibition | 21.5% |
| CO[C@@H]1[C@H](N(C)C(=O)c2ccccc2)C[C@H]2O[C@]1(C)n1c3ccccc3c3c4c(c5c6ccccc6n2c5c31)C(=O)NC4 | enzyme activity | inhibitor | – | 1 µM | inhibition | 94% |
| CC(=O)ON=C1C=CC(=C(C#N)c2ccccc2)C=C1 | enzyme activity | inhibitor | ADP detection | 2 µM | activity vs control | 96% |
| CCCCC(=O)Nc1ccc(-c2ccc3ncn(CCC)c(=O)c3c2)cn1 | binding | – | competition with immobilised ligand | 0.5 µM | remaining binding | 76% |
| C#Cc1cc(-c2cc(Nc3nc(N[C@@H](C)c4ccc(F)cn4)ncc3Cl)n[nH]2)ccc1C=O | enzyme activity | inhibitor | – | 0.2 µM | inhibition | 16.6% |
| COc1ccc2oc(-c3ccc4nc(N)oc4c3)c/c(=N\c3ccccc3NC(=O)CCN)c2c1 | cell-free assay | – | – | 1 µM | remaining signal | 99% |
| C1=C/COCc2cc(ccc2OCCN2CCCC2)Nc2nccc(n2)-c2cccc(c2)COC/1 | binding | – | – | 0.1 µM | remaining binding | 100% |
